Results as given in PMC4301073 (ACS Chemical Biology, 2014).
≈ marks a conversion by molar mass, not a printed value. Blank lines part the entries; values can stand above or below the compound they belong to.

Assays:
B. subtilis 3610 = assay: Broth microdilution antimicrobial testing; assay type: cell-based, Bacillus subtilis; details: for MIC: Bacillus subtilis, 3610, 20 h, read-out: MIC values B. subtilis 3610; for MIC values B. subtilis 3610: n = 2
Summary of the method: (§1)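 Serial dilutions in Mueller-Hinton Broth 2, inoculated at 5 × 10^5 cfu/mL; wells ≤5% DMSO. Growth, sterility, DMSO and known-antibiotic controls included; inoculum count checked by plating on MHB 2 agar. Incubated 20 h at 37 °C. MIC taken as lowest concentration with no growth visible to unaided eye.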

HK853 [1] = biological target: T1, HK853 (Thermotoga maritima, UniProt Q9WZV7); assay: Control FP competition; assay type: binding
T1 sequence (Q9WZV7 232-489): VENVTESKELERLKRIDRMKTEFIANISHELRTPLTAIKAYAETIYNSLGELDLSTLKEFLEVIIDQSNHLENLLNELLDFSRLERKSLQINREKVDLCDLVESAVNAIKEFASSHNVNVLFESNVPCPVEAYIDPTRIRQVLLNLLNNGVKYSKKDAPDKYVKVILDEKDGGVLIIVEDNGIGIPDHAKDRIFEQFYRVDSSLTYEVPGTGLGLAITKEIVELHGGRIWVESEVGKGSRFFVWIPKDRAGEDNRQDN
Summary of the method: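 Competition format: 25 μM HK853 plus 10 nM ADP-BODIPY probe with 0–1000 μM competing nucleotide and 5% (v/v) DMSO, in 50 mM Tris-HCl pH 7.8, 200 mM KCl, 5 mM MgCl2. Incubation and FP read as for binding, in triplicate. FP plotted against log molar competitor; IC50 from four-parameter logistic fit.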

VicK = biological target: T2, VicK (Streptococcus pneumoniae, UniProt Q8DPL8); assay: Inhibition of VicK activity; assay type: biochemical
T2 sequence (Q8DPL8 36-449 limits assumed): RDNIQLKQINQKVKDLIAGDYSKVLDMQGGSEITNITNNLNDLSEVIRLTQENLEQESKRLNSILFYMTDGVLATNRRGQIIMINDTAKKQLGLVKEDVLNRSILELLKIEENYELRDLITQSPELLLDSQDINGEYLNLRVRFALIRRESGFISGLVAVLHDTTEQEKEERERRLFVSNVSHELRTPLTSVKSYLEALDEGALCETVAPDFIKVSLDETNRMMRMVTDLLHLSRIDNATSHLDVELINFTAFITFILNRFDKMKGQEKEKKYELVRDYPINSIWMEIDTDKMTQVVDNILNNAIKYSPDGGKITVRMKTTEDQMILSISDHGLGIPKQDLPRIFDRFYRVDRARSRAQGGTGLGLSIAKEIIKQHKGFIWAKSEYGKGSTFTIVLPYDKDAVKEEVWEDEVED
Summary of the method: (§2)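 Enzyme (VicK 2 μM; for CheA, 2 μM CheA plus 6 μM CheW) preincubated with test compound 30 min RT, then radioactive ATP mix added. Final: 3 μM ATP [γ-33P] (20 Ci mmol–1), 5% DMSO, 0.1% Triton X-100 in reaction buffer, pH 7.8. Reacted 30 min RT, quenched in SDS loading buffer, run on SDS-PAGE. Radioactive band density normalised to no-inhibitor control; IC50 from four-parameter logistic fit.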

HK853 [2] = biological target: T1, HK853; assay: Inhibition of HK853 autophosphorylation activity; assay type: biochemical
CheA = biological target: T3, CheA (Escherichia coli, UniProt P07363); assay: Inhibition of CheA activity; assay type: biochemical
T3 sequence (P07363 1-654): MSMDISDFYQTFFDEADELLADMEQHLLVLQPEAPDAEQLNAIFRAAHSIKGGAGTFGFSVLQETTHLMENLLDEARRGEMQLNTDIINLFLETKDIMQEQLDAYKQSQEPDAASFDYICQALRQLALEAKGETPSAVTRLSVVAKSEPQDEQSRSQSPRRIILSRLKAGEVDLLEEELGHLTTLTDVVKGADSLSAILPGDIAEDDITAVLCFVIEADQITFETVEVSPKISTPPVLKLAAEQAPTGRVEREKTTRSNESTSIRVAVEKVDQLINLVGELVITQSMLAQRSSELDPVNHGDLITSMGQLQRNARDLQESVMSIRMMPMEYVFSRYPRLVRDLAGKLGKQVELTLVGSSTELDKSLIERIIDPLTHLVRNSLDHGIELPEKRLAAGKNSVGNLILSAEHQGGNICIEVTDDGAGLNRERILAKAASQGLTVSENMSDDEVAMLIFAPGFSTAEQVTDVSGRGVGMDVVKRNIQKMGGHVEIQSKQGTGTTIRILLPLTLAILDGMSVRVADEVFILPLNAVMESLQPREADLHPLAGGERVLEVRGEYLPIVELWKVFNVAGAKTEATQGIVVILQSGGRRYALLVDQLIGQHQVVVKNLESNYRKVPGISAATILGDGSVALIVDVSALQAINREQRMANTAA
Summary of the method: as §2

E. coli DC2 = assay: Broth microdilution antimicrobial testing; assay type: cell-based, Escherichia coli; details: for MIC: Escherichia coli, DC2, 20 h, read-out: MIC values E. coli DC2
Summary of the method: as §1

Vero 76 cells = assay: Cytotoxicity testing; assay type: cell-based, African green monkey; details: DMSO control, n = 2
PhoQ = details: cited from earlier work
HK853 [3] = biological target: T1, HK853; assay: High-throughput primary FP screen for displacement of ADP-BODIPY; assay type: binding; details: 20 μM compound
four HK proteins = details: cited from earlier work

Compound: C[S+](C)[O-] [DMSO, dimethyl sulfoxide]
- MIC values E. coli DC2 (E. coli DC2; DMSO control, n = 2): 10–20% (v/v)
- CC50 Vero 76 Cells (Vero 76 cells): >0.5% (v/v)
- MIC values B. subtilis 3610 (B. subtilis 3610; DMSO control): 20% (v/v)

Compound: O=c1cc(-c2ccc(O)c(O)c2)oc2cc(O)cc(O)c12 [Compound 15, luteolin]
- MIC (E. coli DC2): 8 µg/mL (≈ 27.9 µM)
- IC50 (VicK): 216 µM
- IC50 (HK853 [2]): 15.1 µM
- MIC (B. subtilis 3610): > 128 µg/mL

Compound: CC1(C)S[C@@H]2[C@H](NC(=O)[C@H](N)c3ccccc3)C(=O)N2[C@H]1C(=O)O [ampicillin]
- MIC (E. coli DC2): 0.25 µg/mL (≈ 0.715 µM)

Compound: O=C(N[C@H](CO)[C@H](O)c1ccc([N+](=O)[O-])cc1)C(Cl)Cl [chloramphenicol]
- MIC (E. coli DC2): 0.5 to 1 µg/mL (≈ 1.55 to 3.09 µM)
- MIC (B. subtilis 3610): 2 to 4 µg/mL (≈ 6.19 to 12.4 µM)

Compound: N#Cc1c(N)nc2sc(C(=O)Nc3ccc(Br)cc3)c(N)c2c1-c1ccccc1 [TEP, 3,6-diamino-5-cyano-4-phenylthieno[2,3-b]pyridine-2-carboxylic acid (4-bromo-phenyl)-amide]
- IC50 values (four HK proteins): low micromolar range

Compound: Nc1nc2ccc(OC(F)(F)F)cc2s1 [Compound 12, riluzole]
- MIC (E. coli DC2): 128 µg/mL (≈ 547 µM)
- IC50 (VicK): 618 µM
- MIC (B. subtilis 3610): 293 µg/mL (≈ 1250 µM)
- IC50 (CheA): 1340 µM

The next lines start with results.

- MIC (B. subtilis 3610): 0.5 µg/mL (≈ 0.345 µM)
Compound: CN[C@H](CC(C)C)C(=O)N[C@H]1C(=O)N[C@@H](CC(N)=O)C(=O)N[C@H]2C(=O)N[C@H]3C(=O)N[C@H](C(=O)N[C@H](C(=O)O)c4cc(O)cc(O)c4-c4cc3ccc4O)[C@H](O)c3ccc(c(Cl)c3)Oc3cc2cc(c3O[C@@H]2O[C@H](CO)[C@@H](O)[C@H](O)[C@H]2O[C@H]2C[C@](C)(N)[C@H](O)[C@H](C)O2)Oc2ccc(cc2Cl)[C@H]1O [vancomycin]

- IC50 (HK853 [1]): 27.7 ± 0.9 µM
- IC50 (VicK): 4.81 µM
- IC50 (HK853 [2]): 2.57 µM
- increased potency over AMP (9) (HK853 [2]; from Table 1 IC50 values of HK inhibition): more than 300 fold
- IC50 (CheA): 21.5 µM
Compound: Nc1ncnc2c1ncn2[C@@H]1O[C@H](COP(=O)(O)OP(=O)(O)O)[C@@H](O)[C@H]1O [ADP (3), adenosine diphosphate]

- IC50 (HK853 [1]): 23 ± 1.1 µM
Compound: Nc1ncnc2c1ncn2[C@@H]1O[C@H](COP(=O)(O)OP(=O)(O)OP(=O)(O)O)[C@@H](O)[C@H]1O [ATP (2), adenosine triphosphate]

- MIC values B. subtilis 3610 (B. subtilis 3610; 20 h at 37 °C, lowest concentration that inhibited visible growth): ≤0.06–0.5 μg mL^–1
Compound: penicillin

- inhibition of HK853 activity in follow-up assays (HK853 [2]; Supporting Information Table 1, n=1): slight inhibition
Compound: O=c1c(-c2ccc(O)cc2)coc2cc(O)cc(O)c12 [Genistein, genistein]

- IC50 (HK853 [2]): 463 µM
Compound: Nc1ncnc2nc[nH]c12 [adenine (10), adenine]

- displacement of ADP-BODIPY (1) in primary screening (HTS) (HK853 [3]): failed to displace ADP-BODIPY (1)
Compound: C[C@@H]1C[C@H]2O[C@@H]2/C=C\C=C\C(=O)Cc2c(Cl)c(O)cc(O)c2C(=O)O1 [radicicol]
- difference in selectivity between Hsp90 and PhoQ (PhoQ): > 30 fold

- displacement of ADP-BODIPY (1) in primary screening (HTS) (HK853 [3]): failed to displace ADP-BODIPY (1)
Compound: C=CCNC1=C2C[C@@H](C)C[C@H](OC)[C@H](O)[C@@H](C)/C=C(\C)[C@H](OC(N)=O)[C@@H](OC)/C=C\C=C(/C)C(=O)NC(=CC1=O)C2=O [17-AAG]

- displacement of ADP-BODIPY (1) in primary screening (HTS) (HK853 [3]): failed to displace ADP-BODIPY (1)
Compound: COC1=C2C[C@@H](C)C[C@H](OC)[C@H](O)[C@@H](C)/C=C(\C)[C@H](OC(N)=O)[C@@H](OC)/C=C\C=C(/C)C(=O)NC(=CC1=O)C2=O [geldanamyin]
